Laboratory results: ChEMBL document CHEMBL1128231, “Amphoteric drugs. 3. Synthesis and antiallergic activity of 3-[(5,11-dihydro[1]benzoxepino[4,3-b]pyridin-11-ylidene)piperidino]propionic acid derivatives and related compounds” (J Med Chem, 1995)

Columns and labels:
Rattus norvegicus [1] = assay: Antiallergic activity was evaluated by inhibitory effect on 48/80-induced lethality in rats at a dose 1 (mg/kg, po); assay type: functional
Summary of the method: (§1)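 Male Wistar rats, 6 weeks old, fasted 24 h, n = 5. Survival beyond 2 h scored all-or-none; percent inhibition of lethality recorded at each oral dose.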

Rattus norvegicus [2] = assay: Antiallergic activity was evaluated by inhibitory effect on compound 48/80-induced lethality in rats at a dose 10 (mg/kg, po); assay type: functional; summary of the method: as §1
Rattus norvegicus [3] = assay: Antiallergic activity was evaluated by inhibitory effect on compound 48/80-induced lethality in rats at a dose 0.01 (mg/kg, po); assay type: functional; summary of the method: as §1
Rattus norvegicus [4] = assay: Antiallergic activity was evaluated by inhibitory effect on 48/80-induced lethality in rats at a dose 0.1 (mg/kg, po); assay type: functional; summary of the method: as §1
[5] = Octanol-buffer partition coefficient determined by dividing its equilibrium organic concentration by its aqueous concentration; assay type: physicochemical; conditions: octanol/water
Summary of the method: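 Sample dissolved at 10 µg/mL in Sørensen buffer pH 7.4; equal volumes buffer and 1-octanol shaken 24 h at 25 °C, centrifuged. Each phase quantified by HPLC (UV 254 nm, ODS column, 0.03 M phosphate pH 3.0–CH3CN 7:3). PCoct = organic/aqueous equilibrium concentration.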

[6] = molecular target: Histamine H1 receptor (Mus musculus) (UniProt P70174); assay: Ex vivo inhibition of [3H]mepyramine binding to mouse brain membrane H1 receptor after oral administration; assay type: functional, organism-based
Histamine H1 receptor (Mus musculus), sequence (P70174 whole entry): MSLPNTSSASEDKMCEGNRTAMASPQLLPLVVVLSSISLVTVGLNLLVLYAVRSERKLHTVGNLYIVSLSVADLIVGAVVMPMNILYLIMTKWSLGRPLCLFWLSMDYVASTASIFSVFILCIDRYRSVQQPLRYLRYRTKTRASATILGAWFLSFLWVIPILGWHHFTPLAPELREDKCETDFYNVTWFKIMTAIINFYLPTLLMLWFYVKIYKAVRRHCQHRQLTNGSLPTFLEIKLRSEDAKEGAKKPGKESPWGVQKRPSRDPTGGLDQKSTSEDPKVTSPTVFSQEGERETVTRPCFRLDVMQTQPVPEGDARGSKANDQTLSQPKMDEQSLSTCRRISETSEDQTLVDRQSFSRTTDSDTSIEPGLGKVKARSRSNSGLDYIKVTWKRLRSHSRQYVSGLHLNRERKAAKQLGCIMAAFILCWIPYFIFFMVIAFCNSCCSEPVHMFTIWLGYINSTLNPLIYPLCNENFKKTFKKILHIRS
Summary of the method: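 Male ICR mice (6 weeks, starved 24 h) dosed orally with compound or vehicle; brain taken 1 h later and homogenized in 40 volumes 50 mM phosphate buffer pH 7.4. Membranes incubated with [3H]mepyramine (final 2 nM), 25 °C, 30 min; filtered, scintillation counted.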

Mus musculus [7] = assay: Inhibitory effect on histamine-induced increase in vascular permeability in mice upon oral administration; assay type: functional
Summary of the method: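 Male ICR mice (6 weeks, starved 20 h) dosed orally; 1 h later, under light ether, intradermal histamine dihydrochloride 2.5 µg/site plus saline after iv 0.2 mL 1% Evans blue. Killed 30 min later; extravasated dye extracted and assayed. ED50 from log-logit dose–percent inhibition, least squares, with 95% confidence limits.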

Mus musculus [8] = assay: Tested for Hexobarbital-induced anesthesia in mice by measuring dose which produced 50% increase of the sleeping time upon oral administration; assay type: functional; conditions: read-out: ID50 (the source's name)
Summary of the method: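 Male ICR mice (5 weeks, starved 20–24 h) dosed orally; 1 h later hexobarbital 80 mg/kg ip. Sleeping time = duration of loss of righting reflex; responders show >50% increase over controls. ID50 from number responding at each dose by Litchfield–Wilcoxon, with 95% confidence limits.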

[9] = Selectivity as the ratio of ID50 value to that of ED50 value in mice.; assay type: functional
Summary of the method: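 Ratio B/A: B = oral ID50 for ex vivo [3H]mepyramine binding in mouse brain membranes (1 h post-dose); A = oral ED50 against histamine-induced skin vascular permeability in mice.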

Cavia porcellus [10] = assay: Histamine induced in lethality in guinea pigs at 8 hr after oral dose of 0.3 mg/kg; assay type: functional
Summary of the method: (§2)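 Male Hartley guinea pigs, 6 weeks old, fasted 24 h, n = 10, dosed orally. Eight hours later histamine dihydrochloride given iv at a lethal dose of 1 mg/kg. Survival beyond 30 min scored all-or-none; percent inhibition of lethality reported.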

Cavia porcellus [11] = species: Cavia porcellus; assay: animal or person; conditions: po, 8 h, read-out: Inhibition
Cavia porcellus [12] = assay: Histamine induced in lethality in guinea pigs at 8 hr after oral dose of 0.02 mg/kg; assay type: functional; summary of the method: as §2

Structure (SMILES)	Inhibition (Rattus norvegicus [1]) [%]	Inhibition (Rattus norvegicus [2]) [%]	Inhibition (Rattus norvegicus [3]) [%]	Inhibition (Rattus norvegicus [4]) [%]	ID50 [6] [mg/kg]	ED50 (Mus musculus [7]) [mg/kg]	Selectivity [9]	also measured
O=C(O)CCN1CCC(=C2c3cc(C(=O)O)ccc3OCc3cccnc32)CC1	0	20	–	–	–	–	–	–
COc1ccc2c(c1)OCc1ncccc1C2=C1CCN(CCC(=O)O)CC1	100	–	0	40	–	–	–	–
CN1CCC(=C2c3ccccc3OCc3cccnc32)CC1	100	–	–	0	0.2	0.011	18	PCoct [5]: 28.4; ED50 (Mus musculus [8]): > 100 mg/kg
CC(=O)c1ccc2c(c1)C(=C1CCN(CCC(=O)O)CC1)c1ncccc1CO2	20	100	–	0	–	–	–	–
O=C(O)CCN1CCC(=C2c3cc(F)ccc3OCc3cccnc32)CC1	20	100	–	0	–	–	–	–
O=C(O)CCN1CCC(=C2c3ccc(Br)cc3OCc3cccnc32)CC1	60	100	0	40	–	–	–	–
O=C(O)CCN1CCC(=C2c3ccc(F)cc3OCc3ncccc32)CC1	–	–	40	100	2.5	0.0037	680	ED50 (Rattus norvegicus [2]): 0.034 mg/kg; inhibition in vivo at 0.3 mg/kg (Cavia porcellus [10]): 60%
O=C(O)CCN1CCC(=C2c3ccccc3OCc3cccnc32)CC1	100	–	–	0	19	0.012	1600	PCoct [5]: 0.52; ED50 (Mus musculus [8]): > 100 mg/kg
CN1CCC(=C2c3ccccc3OCc3ncccc32)CC1	100	–	–	0	0.49	0.025	20	PCoct [5]: 54.3; ED50 (Mus musculus [8]): 9.9 mg/kg
CC(CC(=O)O)N1CCC(=C2c3ccc(F)cc3OCc3cccnc32)CC1 (configuration not stated)	0	100	–	–	–	–	–	–
O=C(O)CCN1CCC(=C2c3ccccc3OCc3ncccc32)CC1	100	–	0	40	3.4	0.01	340	PCoct [5]: 0.56; ED50 (Mus musculus [8]): > 100 mg/kg
O=C(O)CCN1CCC(=C2c3cccc([N+](=O)[O-])c3OCc3cccnc32)CC1	0	60	–	–	–	–	–	–
O=C(O)CCN1CCC(=C2c3cc(F)ccc3OCc3ncccc32)CC1	100	–	0	60	–	–	–	–
COc1ccc2c(c1)OCc1cccnc1C2=C1CCN(CCC(=O)O)CC1	20	100	–	0	–	–	–	–
O=C(O)CCN1CCC(=C2c3cccc(Cl)c3OCc3cccnc32)CC1	60	100	–	0	–	–	–	–
O=C(O)CCN1CCC(=C2c3ccc(Cl)cc3OCc3cccnc32)CC1	80	100	–	0	–	–	–	–

Structure (SMILES)	Inhibition (Rattus norvegicus [1]) [%]	Inhibition (Rattus norvegicus [2]) [%]	Inhibition (Rattus norvegicus [3]) [%]	Inhibition (Rattus norvegicus [4]) [%]	ID50 [6] [mg/kg]	ED50 (Mus musculus [7]) [mg/kg]	Selectivity [9]	also measured
Cc1ccc(/C(=C\CN2CCCC2)c2cccc(/C=C/C(=O)O)n2)cc1 [ACRIVASTINE]	–	–	–	–	> 300	0.63	>480	ED50 (Rattus norvegicus [2]): 3.3 mg/kg; inhibition in vivo at 0.16 mg/kg (Cavia porcellus [11]): 0%
CN1CCC(=C2c3ccccc3CC(=O)c3sccc32)CC1 [KETOTIFEN]	–	–	–	–	0.65	0.23	2.8	inhibition in vivo at 0.02 mg/kg (Cavia porcellus [12]): 10%
O=C(O)CCN1CCC(=C2c3ccccc3COc3ccccc32)CC1	100	–	20	60	0.062	0.0038	16	PCoct [5]: 9.66; ED50 (Mus musculus [8]): 16 mg/kg
CC(CN1CCC(=C2c3ccc(F)cc3OCc3cccnc32)CC1)C(=O)O (configuration not stated)	100	–	20	60	2.3	0.011	210	–
CCOC(=O)N1CCC(=C2c3ccc(Cl)cc3CCc3cccnc32)CC1 [LORATADINE]	–	–	–	–	–	0.21	–	inhibition in vivo at 0.3 mg/kg (Cavia porcellus [10]): 80%
Cc1ccc2c(c1)OCc1cccnc1C2=C1CCN(CCC(=O)O)CC1	40	100	0	20	–	–	–	–
CC(CN1CCC(=C2c3ccc(F)cc3OCc3ncccc32)CC1)C(=O)O (configuration not stated)	–	–	20	100	–	–	–	–
Cc1ccc2c(c1)OCc1ncccc1C2=C1CCN(CCC(=O)O)CC1	60	100	0	20	–	–	–	–
COc1ccc2c(c1)C(=C1CCN(CCC(=O)O)CC1)c1ncccc1CO2	60	80	0	20	–	–	–	–
CN1CCC(=C2c3ccccc3COc3ccccc32)CC1	60	100	–	0	0.77	0.035	22	ED50 (Mus musculus [8]): 0.73 mg/kg
O=C(O)CCN1CCC(=C2c3cccc(F)c3OCc3cccnc32)CC1	100	–	0	20	–	–	–	–
O=C(O)CCN1CCC(=C2c3cc(Cl)ccc3OCc3cccnc32)CC1	100	–	–	0	–	–	–	–
O=C(O)CCN1CCC(=C2c3cc([N+](=O)[O-])ccc3OCc3cccnc32)CC1	20	80	–	0	–	–	–	–
O=C(O)CCN1CCC(=C2c3ccc(Cl)cc3OCc3ncccc32)CC1	100	–	40	80	–	–	–	–
O=C(O)CCN1CCC(=C2c3ccc(F)cc3OCc3cccnc32)CC1	100	–	0	40	14	0.025	560	ED50 (Rattus norvegicus [2]): 0.29 mg/kg; inhibition in vivo at 0.3 mg/kg (Cavia porcellus [10]): 90%
